# Measurements pooled from the literature.
# Each line is one published result; the experiments were not run side by side.
# Target: Serine/threonine-protein kinase PAK 2 (PAK2, Homo sapiens, UniProt Q13177)
Compound,read-out,action,method,concentration,notes,endpoint,result
C1=C/COCc2cc(ccc2OCCN2CCCC2)Nc2nccc(n2)-c2cccc(c2)COC/1,binding,,,0.1 µM,,remaining binding,94%
C#Cc1cnc(Nc2ccnc(CO)c2)nc1Nc1ccccc1S(C)(=O)=NC#N (stereo not shown),cell-free assay,,,1 µM,,remaining signal,48%
N#Cc1ccc(NC(=O)Nc2ccccc2)cc1,cell-free assay,,competition with immobilised ligand,25 µM,,remaining binding,82%
C=CC(=O)N1CCC([C@@H]2CCNc3c(C(N)=O)c(-c4ccc(Oc5ccccc5)cc4)nn32)CC1,enzyme activity,inhibitor,,1 µM,,inhibition,23%
C[C@H]1CC[C@H](n2c3cnccc3c3cnc(Nc4ccc5c(n4)CCN(C(=O)CO)C5)nc32)CC1,cell-free assay,,,1 µM,,remaining signal,76%
Cc1cc(O)c(-c2ccc([C@@H](C)CN(C)C)cc2)c2c1[nH]c(=O)c1sccc12,cell-free assay,inhibitor,,0.1 µM,lysate,inhibition,-5.59%
COc1ccc2oc(-c3ccc4nc(N)oc4c3)c/c(=N\c3ccccc3NC(=O)CCN)c2c1,binding,,,1 µM,,remaining binding,98%
CCCCC(=O)Nc1ccc(-c2ccc3ncn(CCC)c(=O)c3c2)cn1,binding,,competition with immobilised ligand,0.5 µM,,remaining binding,91%
CN1CCN(C(=O)c2ccc(NC(=O)Nc3ccc(N(C)c4ccnc(Nc5ccc(CS(C)(=O)=O)cc5)n4)cc3)cc2)CC1,binding,,,1 µM,,remaining binding,50%
CO[C@@H]1[C@H](N(C)C(=O)c2ccccc2)C[C@H]2O[C@]1(C)n1c3ccccc3c3c4c(c5c6ccccc6n2c5c31)C(=O)NC4,enzyme activity,inhibitor,,1 µM,,inhibition,28%
